Screening data from PubChem.
An excerpt weighted towards active compounds, which were near 2.6% of everything screened.
SENP6 inh: blocks the human protease SENP6 | Q9GZR1 | Recombinant SENP6 catalytic domain, aminoluciferin luminescence | inhibition, % at 10 µM | 330,000 tested, 1.8% active;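 active = inhibition above about 50% at the single tested dose, limit read from the data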;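 note: plate controls were DMSO wells with enzyme for no effect and DMSO wells lacking enzyme for full effect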
SENP8 block-1: blocks the human protease SENP8. inhibition, % at 10 µM. AID 2540. Q96LD8. 330,000 tested, 1.2% active. purified SENP8, Z-RLRGG-aminoluciferin cleavage, luminescence; in the data active = inhibition above about 50%
Target sequence (Q96LD8 whole entry, looked up): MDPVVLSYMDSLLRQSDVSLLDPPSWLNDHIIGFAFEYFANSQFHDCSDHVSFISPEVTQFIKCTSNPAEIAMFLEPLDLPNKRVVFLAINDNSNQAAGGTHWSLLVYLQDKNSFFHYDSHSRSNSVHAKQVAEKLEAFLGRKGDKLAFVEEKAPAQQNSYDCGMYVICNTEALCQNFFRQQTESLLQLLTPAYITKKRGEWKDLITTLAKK
SENP1 inh: blocks the human SENP1 SUMO protease catalytic domain; Q9P0U3; recombinant SENP1 catalytic domain, CyPet-SUMO1-YPet FRET cleavage; inhibition, % at 10 µM; 360,000 tested, 0.21% active;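 active = inhibition at least 30% at 10 µM, raw YFP signal under a set limit, fluorescence ratio 0.5 to 1.5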;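 note: 0% = enzyme with DMSO and 100% = no enzyme wells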
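Test system: hSENP1 catalytic domain, recombinant; Amount: 20 pM final SENP1 enzyme; Medium: Tris pH 8 buffer plus EDTA, NaCl, BME, BSA, NP40, catalase; Schedule: 50 min enzyme reaction, room temperature, light-protected; Technique: FRET fluorescence in CFP and YFP emission channels; Controls: no-enzyme wells low, DMSO-plus-enzyme wells high control.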
Platelet DG rel: modulates dense granule release in human platelets. 300,000 tested, 0.22% active. inhibition, %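 (compounds screened at 7.5 µM in platelet-rich plasma)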. AID 1663. human platelet-rich plasma, SFLLRN dense granule ATP release, luminescence;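 active = mean replicate score, as percent of positive control, at or above 50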
SENP7 inh: blocks the human protease SENP7; Q9BQF6; recombinant SENP7, Z-RLRGG-aminoluciferin luminescence, 40 min; inhibition, % at 5 µM; 330,000 tested, 1.5% active; AID 434973;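 active = inhibition above about 50% at the single test dose, limit read from the data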;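 note: plate controls were DMSO with enzyme for no effect and no enzyme buffer wells for full effect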
SENP8 block-2: inhibitors of human SENP8 protease | recombinant SENP8, Nedd8 substrate fluorescence | inhibition, % at 20 µM | Q96LD8 | 360,000 tested, 0.64% active; in the data active = inhibition mostly above about 40%, no sharp cut-off; inactive = mostly below about 27%
SENP8 conf: human SENP8 inhibition, confirmed; shares compounds with SENP7 inh; Recombinant SENP8, Z-RLRGG-aminoluciferin luminescence, 60 min; inhibition, % at 12.5 µM; 6,200 tested, 40% active;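 active = mean inhibition across replicates above about 50%, limit read from the data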
SENP6 conf: human SENP6 inhibition, confirmed | shares compounds with SENP7 inh | recombinant SENP6, Z-RLRGG-aminoluciferin luminescence | inhibition, % at 12.5 µM | 6,200 tested, 58% active | AID 488915
SENP7 conf: human SENP7 inhibition, confirmed; recombinant SENP7, Z-RLRGG-aminoluciferin luminescence, 40 min; inhibition, % at 12.5 µM; 6,200 tested, 69% active; shares compounds with SENP7 inh; AID 488917
Casp3 SENP sel: selectivity test for SENP inhibitors: human caspase-3 inhibition | shares compounds with SENP7 inh | AID 488918 | 6,200 tested, 60% active | purified caspase-3, Z-DEVD-aminoluciferin luminescence, 60 min | inhibition, % at 12.5 µM;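 active = mean inhibition above about 50%, limit read from the data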;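 note: plate controls were enzyme with DMSO for no effect and wells without caspase-3 for full effect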
Target sequence (P42574 28-227 limits assumed): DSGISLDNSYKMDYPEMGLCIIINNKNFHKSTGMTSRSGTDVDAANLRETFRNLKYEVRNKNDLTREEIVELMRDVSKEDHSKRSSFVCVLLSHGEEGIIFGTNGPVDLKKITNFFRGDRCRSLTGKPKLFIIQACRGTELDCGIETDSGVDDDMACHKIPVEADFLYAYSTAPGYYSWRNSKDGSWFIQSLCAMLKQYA
Luc interf: interferes with luciferase luminescence in SENP counter-screen; shares compounds with SENP7 inh; Pre-incubated SENP8/Z-RLRGG-aminoluciferin, luciferase luminescence interference; inhibition, % at 12.5 µM; 6,200 tested, 39% active; AID 488919;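 active = mean inhibition above about 50% when retested at one dose, limit read from the data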;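 note: plate controls were DMSO wells with completed reaction for no effect and substrate without enzyme for full effect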
* hit, by the source's call; i = inactive; . = no result shown.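 Rule for the calls, unless noted: active = mean inhibition above about 50% in the one-dose retest (limit read from the data); inactive = the rest.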

SMILES	SENP6 inh	SENP8 block-1	SENP1 inh	Platelet DG rel	SENP7 inh	SENP8 block-2	SENP8 conf	SENP6 conf	SENP7 conf	Casp3 SENP sel	Luc interf
Cc1ccc(NC(=S)c2nc3ccccc3s2)cc1	61*	43	-1	0	80*	-83	11	42	29	28	9
Cc1[nH]c2ccccc2c1C(=O)C(=O)Nc1ccc2c(c1)OCCO2	1	-3	1	6	7	25	.	.	.	.	.
COc1ccc(CNC(=O)C2CCN(S(=O)(=O)N3CCC(C)CC3)CC2)c(OC)c1	.	.	0	.	.	18	.	.	.	.	.
Cc1cc(C)nc(Nc2nc3ccccc3o2)n1	-16	-2	4	9	-7	15	.	.	.	.	.
O=c1[nH]cnc2c1sc1nc(C(F)F)cc(-c3ccccc3)c12	6	14	-6	.	-1	i	.	.	.	.	.
O=c1nc(Nc2ccc([N+](=O)[O-])cc2)[nH]c(=O)[nH]1	-10	8	1	6	7	26	.	.	.	.	.
COc1cccc(/C=N/NC(=O)CNC(=O)/C=C\c2ccccc2)c1O	9	10	-3	-3	14	-72	.	.	.	.	.
COc1ccc(NC(=O)Cn2cnc3sc(C)c(S(=O)(=O)N4CCOCC4)c3c2=O)c(OC)c1	-15	-15	1	1	-9	4	.	.	.	.	.
Cc1ccsc1/C=N/Nc1nc2ccccc2s1	87*	72*	-3	-2	86*	-173	-9	62*	87*	47	58*
CCOc1ccc(NS(=O)(=O)c2ccc(-c3ccc(=O)[nH]n3)o2)cc1	-10	-9	1	-5	-20	7	.	.	.	.	.
CCOc1ccc(/C=C2\SC(=S)N(CCC(=O)O)C2=O)cc1	99*	97*	-25	1	60*	16	97*	100*	103*	49	92*
Cc1nc2cc(NC(=O)Nc3cccc([N+](=O)[O-])c3)ccc2n1C	73*	32	1	5	66*	16	34	54*	92*	76*	9
COc1cc(/C=N/Nc2ccc(C(=O)O)cc2)cc(OC)c1OC	88*	74*	-2	1	71*	-134	88*	86*	98*	81*	36
COc1ccccc1Nc1nnc(SCC2CCCCO2)s1 (stereo unspecified)	91*	88*	0	17	90*	12	91*	91*	100*	94*	91*
Cc1cc(=O)n2[nH]c(=O)c(N=Nc3ccccc3)c2[nH]1	36	18	3	0	8	40	.	.	.	.	.
CCn1cnc2sc(-c3ccccc3)cc2c1=O	58*	21	0	25	10	-29	37	30	65*	50	44
O=C(Nc1ccccc1)Nc1ccc2ocnc2c1	31	58*	2	22	76*	-12	4	64*	88*	84*	45
CN1CCN(c2ccc(CNC(=O)c3ccc(-c4ccc(F)c(F)c4)c4ccoc34)cc2)CC1	.	.	1	.	.	2	.	.	.	.	.
CC1(C)SC2c3ccccc3C(=O)N2[C@@H]1C(=O)O (stereo partly specified)	5	-2	2	4	-2	7	.	.	.	.	.
COc1cc(/C=N/Nc2ccc(Cl)c(C(=O)O)c2)ccc1OCC(=O)N1C(C)CCCC1C (stereo unspecified)	-17	-3	-2	-5	-2	-80	.	.	.	.	.
O=[N+]([O-])c1ccc(-c2nc3ccc([N+](=O)[O-])cc3[nH]2)cc1	85*	68*	4	5	76*	28	3	30	58*	34	50*
